The values below come from ChEMBL document CHEMBL1122942, “Conformationally defined adrenergic agents. 1. Design and synthesis of novel alpha 2 selective adrenergic agents: electrostatic repulsion based conformational prototypes” (J Med Chem, 1985).

Each structure is given as a SMILES string.

Experiment [1] deals with T1, Adrenergic receptor alpha-2 (Rattus norvegicus, UniProt P22086+P19328+P22909).
T1 sequence (P22086 whole entry): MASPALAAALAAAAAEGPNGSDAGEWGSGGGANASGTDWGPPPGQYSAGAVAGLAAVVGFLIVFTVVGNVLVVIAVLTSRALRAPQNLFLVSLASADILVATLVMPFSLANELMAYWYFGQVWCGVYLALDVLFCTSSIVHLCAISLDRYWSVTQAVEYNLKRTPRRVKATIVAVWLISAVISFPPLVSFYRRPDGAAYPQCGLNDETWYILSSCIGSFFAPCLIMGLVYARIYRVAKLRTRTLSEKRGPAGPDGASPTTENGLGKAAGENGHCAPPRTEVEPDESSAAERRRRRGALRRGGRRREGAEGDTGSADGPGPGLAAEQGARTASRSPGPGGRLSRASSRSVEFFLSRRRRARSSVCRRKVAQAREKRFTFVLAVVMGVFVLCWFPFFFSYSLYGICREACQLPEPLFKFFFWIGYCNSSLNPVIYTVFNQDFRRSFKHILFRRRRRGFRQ
T1 sequence (P19328 whole entry): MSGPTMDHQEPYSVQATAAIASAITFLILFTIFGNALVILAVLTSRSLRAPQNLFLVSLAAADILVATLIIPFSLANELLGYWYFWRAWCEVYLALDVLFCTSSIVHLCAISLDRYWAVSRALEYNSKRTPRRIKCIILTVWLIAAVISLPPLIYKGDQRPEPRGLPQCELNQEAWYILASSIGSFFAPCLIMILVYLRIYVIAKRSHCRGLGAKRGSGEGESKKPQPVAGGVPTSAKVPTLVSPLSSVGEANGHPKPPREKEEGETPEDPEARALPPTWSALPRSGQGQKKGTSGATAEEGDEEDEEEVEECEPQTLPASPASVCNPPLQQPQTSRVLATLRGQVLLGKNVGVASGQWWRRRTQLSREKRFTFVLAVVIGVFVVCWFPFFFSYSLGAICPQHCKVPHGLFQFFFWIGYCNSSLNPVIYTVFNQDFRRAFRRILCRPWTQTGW
T1 sequence (P22909 whole entry): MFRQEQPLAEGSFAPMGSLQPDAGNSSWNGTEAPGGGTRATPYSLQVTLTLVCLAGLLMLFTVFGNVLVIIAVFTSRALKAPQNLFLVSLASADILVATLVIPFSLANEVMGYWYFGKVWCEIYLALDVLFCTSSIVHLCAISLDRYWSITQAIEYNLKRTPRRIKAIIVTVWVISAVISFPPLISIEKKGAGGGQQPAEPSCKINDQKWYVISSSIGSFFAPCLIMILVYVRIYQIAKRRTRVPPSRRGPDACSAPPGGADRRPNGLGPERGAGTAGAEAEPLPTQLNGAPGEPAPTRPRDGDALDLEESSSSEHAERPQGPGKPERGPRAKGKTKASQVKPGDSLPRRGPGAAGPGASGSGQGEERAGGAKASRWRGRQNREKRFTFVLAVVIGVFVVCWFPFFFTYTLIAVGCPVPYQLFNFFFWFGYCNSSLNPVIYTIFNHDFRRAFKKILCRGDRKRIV
Briefly: Binding affinity towards alpha-2 adrenergic receptor in rat using [3H]rauwolscine as radioligand. The gist of the method:
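Male Sprague-Dawley rat cerebral cortex membranes (50-150 µg/mL protein) in 50 mM Tris-HCl pH 7.7 with [3H]rauwolscine. Incubated 2 h at 4 °C; phentolamine 10^-5 M defined nonspecific binding. At least four concentrations from 10^-10 to 10^-3 M, each in duplicate. Bound ligand was filtered and counted by scintillation.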

The target of experiment [2] is T2, Adrenergic receptor alpha-1 (Rattus norvegicus, UniProt P15823+P23944+P43140).
T2 sequence (P15823 whole entry): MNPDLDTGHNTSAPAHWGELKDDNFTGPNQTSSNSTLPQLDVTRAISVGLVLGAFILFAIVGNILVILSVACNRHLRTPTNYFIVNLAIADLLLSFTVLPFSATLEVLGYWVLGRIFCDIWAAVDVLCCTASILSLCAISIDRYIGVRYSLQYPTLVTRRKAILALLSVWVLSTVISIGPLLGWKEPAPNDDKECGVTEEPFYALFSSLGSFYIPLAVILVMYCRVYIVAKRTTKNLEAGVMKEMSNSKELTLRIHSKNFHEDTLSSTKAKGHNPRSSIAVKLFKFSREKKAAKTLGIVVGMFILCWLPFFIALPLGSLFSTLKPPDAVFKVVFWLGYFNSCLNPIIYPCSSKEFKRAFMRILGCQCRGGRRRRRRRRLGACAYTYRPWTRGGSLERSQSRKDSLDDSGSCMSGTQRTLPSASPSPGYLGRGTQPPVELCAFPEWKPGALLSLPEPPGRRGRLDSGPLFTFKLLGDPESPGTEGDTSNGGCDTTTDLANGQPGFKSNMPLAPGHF
T2 sequence (P23944 whole entry): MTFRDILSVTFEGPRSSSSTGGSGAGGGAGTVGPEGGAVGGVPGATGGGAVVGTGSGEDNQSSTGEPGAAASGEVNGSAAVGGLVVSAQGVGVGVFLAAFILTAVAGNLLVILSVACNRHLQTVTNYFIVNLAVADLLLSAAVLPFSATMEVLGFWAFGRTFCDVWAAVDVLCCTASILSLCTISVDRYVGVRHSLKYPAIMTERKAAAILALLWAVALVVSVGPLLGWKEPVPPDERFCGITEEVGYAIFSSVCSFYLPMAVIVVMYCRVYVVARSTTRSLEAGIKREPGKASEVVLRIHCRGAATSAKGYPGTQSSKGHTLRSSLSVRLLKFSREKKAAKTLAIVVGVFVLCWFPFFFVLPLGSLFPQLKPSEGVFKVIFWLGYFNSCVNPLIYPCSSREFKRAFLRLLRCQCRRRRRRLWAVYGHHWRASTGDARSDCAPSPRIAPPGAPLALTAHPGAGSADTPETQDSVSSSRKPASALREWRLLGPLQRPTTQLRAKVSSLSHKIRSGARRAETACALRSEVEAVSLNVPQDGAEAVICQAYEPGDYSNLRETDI
T2 sequence (P43140 whole entry): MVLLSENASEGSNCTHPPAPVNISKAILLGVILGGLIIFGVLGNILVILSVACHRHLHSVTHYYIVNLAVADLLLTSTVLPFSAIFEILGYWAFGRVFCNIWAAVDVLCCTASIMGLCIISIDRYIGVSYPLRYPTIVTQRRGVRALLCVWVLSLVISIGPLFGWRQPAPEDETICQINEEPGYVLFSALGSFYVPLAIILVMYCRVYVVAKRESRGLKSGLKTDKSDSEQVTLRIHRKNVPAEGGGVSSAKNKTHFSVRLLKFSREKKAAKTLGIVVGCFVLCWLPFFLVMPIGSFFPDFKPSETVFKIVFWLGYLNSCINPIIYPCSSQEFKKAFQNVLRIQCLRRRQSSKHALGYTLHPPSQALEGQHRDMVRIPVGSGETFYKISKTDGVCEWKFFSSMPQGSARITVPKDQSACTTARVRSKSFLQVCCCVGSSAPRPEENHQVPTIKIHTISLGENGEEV
Briefly: Binding affinity against alpha-1 adrenergic receptor in rat using [3H]prazosin as radioligand. The gist of the method: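 Male Sprague-Dawley rat liver membranes (50-150 µg/mL protein) in 50 mM Tris-HCl pH 7.7 with [3H]prazosin. Incubated 50 min at 25 °C; phentolamine 10^-5 M defined nonspecific binding. At least four concentrations from 10^-10 to 10^-3 M, each in duplicate. Bound ligand was filtered and counted by scintillation.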

Experiment [3] deals with Adrenergic receptor alpha (Rattus norvegicus) (UniProt P15823+P23944+P43140+P22086+P19328+P22909). Briefly: Relative affinities for Alpha1 and alpha-2 adrenergic receptors in rat.

Take `CCN(CC)CC1CCc2c1ccc(O)c2O` (configuration not stated): the Ki in experiment [1] was found to be 0.32 µM; in experiment [2], 3.6 µM. In experiment [3], the Ratio amounted to 11.

Consider `CC(C)NCC1CCCc2cc(O)c(O)cc21` (configuration not stated), for which the figures for the inhibition constant (Ki) in experiment [1] and in experiment [2] were 2.5 µM and 14 µM, respectively.

In the case of `CC(C)NCC1CCCc2c1ccc(O)c2O` (configuration not stated), the Ki in experiment [1] stood at 4.7 µM; in experiment [2] it was 6.6 µM.

Consider `NCC1CCCc2c1ccc(O)c2O` (configuration not stated), for which the results for the inhibitory constant (Ki) in experiment [1] and in experiment [2] were 0.047 µM and 13 µM, respectively.

`NCC1CCc2cc(O)c(O)cc21` (configuration not stated): the results for the Ki in experiment [1] and in experiment [2] were 0.52 µM and 26 µM, respectively.

In the case of `CCN(CC)CC1CCCc2c1ccc(O)c2O` (configuration not stated), the results for the inhibitory constant (Ki) in experiment [1] and in experiment [2] were 0.25 µM and 3.1 µM, respectively. Also, the Ratio in experiment [3] came out at 13.

On to `NCC1Cc2c1ccc(O)c2O` (configuration not stated), for which the figures for the inhibitory constant (Ki) in experiment [1] and in experiment [2] were 0.17 µM and 16 µM, respectively. The Ratio in experiment [3] is 98.

Consider `NCC(O)c1ccc(O)c(O)c1F` (configuration not stated), for which the inhibition constant (Ki) in experiment [1] was 1.4 µM; in experiment [2], 25 µM.

For `CC(C)NCC1CCc2cc(O)c(O)cc21` (configuration not stated), the Ki in experiment [1] amounted to 3.8 µM; in experiment [2], 11 µM.

`CN(C)CC1CCCc2c1ccc(O)c2O` (configuration not stated): the results for the Ki in experiment [1] and in experiment [2] were 0.66 µM and 13 µM, respectively.

In the case of `CN(C)CC1CCc2cc(O)c(O)cc21` (configuration not stated), the values for the Ki in experiment [1] and in experiment [2] were 0.86 µM and 13 µM, respectively.

`CN(C)CC1CCc2c1ccc(O)c2O` (configuration not stated): the inhibition constant (Ki) in experiment [1] turned out to be 0.025 µM; in experiment [2], 6.9 µM. Further, in experiment [3], the Ratio was determined as 270.

Consider `NCC1CCCCc2c1ccc(O)c2O` (configuration not stated), for which the Ki stood at 0.88 µM in experiment [1] and 27 µM in experiment [2]. The Ratio in experiment [3] worked out at 30.

For `CN(C)CC1CCCc2cc(O)c(O)cc21` (configuration not stated), the inhibitory constant (Ki) in experiment [1] was found to be 0.7 µM; in experiment [2], 13 µM.

With `CNCC1CCc2c1ccc(O)c2O` (configuration not stated), the inhibitory constant (Ki) in experiment [1] is 0.007 µM; in experiment [2], 2 µM. In experiment [3], the Ratio was determined as 290.

As to `CCCN(CCC)CC1CCc2cc(O)c(O)cc21` (configuration not stated), the Ki in experiment [1] is 0.69 µM; in experiment [2], 29 µM.

As for `CCNCC1CCCc2c1ccc(O)c2O` (configuration not stated), the results for the Ki in experiment [1] and in experiment [2] were 0.2 µM and 7.9 µM, respectively. Also, the Ratio in experiment [3] was 40.

In turn, `Brc1c(NC2=NCCN2)ccc2nccnc12` [BRIMONIDINE] displayed a Ki in experiment [2] of 0.74 µM.

For `CNCC1CCCc2cc(O)c(O)cc21` (configuration not stated), the inhibition constant (Ki) in experiment [1] came to 1.3 µM; in experiment [2] it was 8.7 µM.

As to `NCC1CCc2c1ccc(O)c2O` (configuration not stated), the inhibitory constant (Ki) turned out to be 0.015 µM in experiment [1] and 8.6 µM in experiment [2]. The Ratio in experiment [3] was determined as 560.

Turning to `CN(C)CC1Cc2c1ccc(O)c2O` (configuration not stated), the values for the Ki in experiment [1] and in experiment [2] were 0.021 µM and 3.3 µM, respectively. In addition, the Ratio in experiment [3] was found to be 160.

Consider `NCC1CCCc2cc(O)c(O)cc21` (configuration not stated), for which the results for the Ki in experiment [1] and in experiment [2] were 5.1 µM and 15 µM, respectively.

With `CCCN(CCC)CC1CCCc2cc(O)c(O)cc21` (configuration not stated), the inhibition constant (Ki) in experiment [1] worked out at 0.6 µM; in experiment [2], 16 µM.

As to `CNCC1CCCc2c1ccc(O)c2O` (configuration not stated), the figures for the Ki in experiment [1] and in experiment [2] were 0.044 µM and 7.9 µM, respectively.

Consider `CCCN(CCC)CC1CCCc2c1ccc(O)c2O` (configuration not stated), for which the inhibition constant (Ki) in experiment [1] was determined as 0.18 µM; in experiment [2], 7.9 µM.

With `CCCN(CCC)CC1CCc2c1ccc(O)c2O` (configuration not stated), the values for the Ki in experiment [1] and in experiment [2] were 0.47 µM and 7.4 µM, respectively. Further, the Ratio in experiment [3] came to 16.

On to `CCNCC1CCc2c1ccc(O)c2O` (configuration not stated), for which the Ki in experiment [1] came to 0.13 µM; in experiment [2], 2.5 µM. For the same molecule, the Ratio in experiment [3] amounted to 20.

As to `NCC1CCCCc2cc(O)c(O)cc21` (configuration not stated), the inhibition constant Ki in experiment [1] stood at 19 µM; in experiment [2], 11 µM.

As for `NCC1Cc2cc(O)c(O)cc21` (configuration not stated), the Ki worked out at 0.2 µM in experiment [1] and 5 µM in experiment [2].

`NCC(O)c1cc(O)c(O)cc1F` (configuration not stated) displayed an inhibition constant Ki in experiment [2] of 0.65 µM. In other words, the sub-micromolar range.

Regarding `CC(C)NCC1CCc2c1ccc(O)c2O` (configuration not stated), the Ki amounted to 0.66 µM in experiment [1] and 4.6 µM in experiment [2]. In experiment [3], the Ratio worked out at 6.9.

The term Ki denotes a dissociation constant, usually derived from enzyme kinetics or from competition with a known ligand. A low value points to tighter binding.
